Here are results for 17 compounds from ChEMBL document CHEMBL1147206, “Synthetic cinnamylphenol derivatives as cancer chemopreventive agents” (2007).

For test [1], the system named is Human gammaherpesvirus 4. In words: TPA-induced EBV early antigen activation in Raji cells at 3.2 nmol relative to control.
Test [2] has as its system Raji. In words: Survival of Raji cells at 0.32 nmol by trypan blue staining method. Format: functional, Homo sapiens. An outline of the steps: (§1)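 Raji cells (EBV genome-carrying, non-producer) grown to 10⁶ cells/mL, centrifuged, resuspended in RPMI 1640 with 10% FCS, 4 mM n-butyric acid and 32 pmol TPA (20 ng/mL), plus test compound in DMSO (32, 16, 3.2 or 0.32 nmol; 1000–10 mol ratio/TPA). Incubated 37 °C, 48 h; viability counted by hemocytometer with Trypan Blue; ≥60% survival required.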

The test system of test [3] is Raji. In words: Survival of Raji cells at 3.2 nmol by trypan blue staining method. Format: functional, Homo sapiens. An outline of the steps:
as §1

Test [4] deals with Raji. In words: Survival of Raji cells at 16 nmol by trypan blue staining method. Format: functional, Homo sapiens. An outline of the steps:
as §1

In test [5] the test system is Raji. The test is described as follows: Survival of Raji cells at 32 nmol by trypan blue staining method. Format: functional, Homo sapiens. In a few lines: as §1
Test [6] relates to Human gammaherpesvirus 4. The test is described as follows: TPA-induced EBV early antigen activation in Raji cells at 0.32 nmol relative to control.
Test [7] concerns Human gammaherpesvirus 4. The test is described as follows: TPA-induced EBV early antigen activation in Raji cells at 16 nmol relative to control.
Test [8] relates to Human gammaherpesvirus 4. The test is described as follows: TPA-induced EBV early antigen activation in Raji cells at 32 nmol relative to control.

As for `COc1cc(/C=C/Cc2ccc(O)c(O)c2OC)ccc1O`, the EBV-EA activation in the test on Human gammaherpesvirus 4 [1] is 70.2%; with Human gammaherpesvirus 4 [6], 95.7%; with Human gammaherpesvirus 4 [7] it was 43.7%; in the test with Human gammaherpesvirus 4 [8], 7.5%. In addition, the Survival in the test with Raji [2] is recorded as greater than 80%; with Raji [3] it was greater than 80%; in the test on Raji [4], greater than 80%; with Raji [5], 60%.
Consider `COc1ccc(C/C=C/c2ccccc2)c(OCC=C(C)C)c1OCC=C(C)C`, for which the EBV-EA activation in the test with Human gammaherpesvirus 4 [1] is 62.2%; in the test on Human gammaherpesvirus 4 [6], 88.6%; in the test with Human gammaherpesvirus 4 [7] it was 24.6%; in the test with Human gammaherpesvirus 4 [8], 0%. Besides, the Survival with Raji [2] is greater than 80%; in the test with Raji [3] it was greater than 80%; with Raji [4], greater than 80%; with Raji [5] it was 70%.
As for `COc1ccc(C/C=C/c2ccccc2)c(O)c1O`, the EBV-EA activation is recorded as 71.5% in the test on Human gammaherpesvirus 4 [1], 100% with Human gammaherpesvirus 4 [6], 42.5% with Human gammaherpesvirus 4 [7] and 10.8% in the test on Human gammaherpesvirus 4 [8]. Besides, the Survival is recorded as greater than 80% in the test with Raji [2], greater than 80% with Raji [3], greater than 80% with Raji [4] and 60% in the test with Raji [5].
Regarding `COc1cc(/C=C/Cc2ccc(OC)c(O)c2O)ccc1O`, the EBV-EA activation turned out to be 73.2% in the test on Human gammaherpesvirus 4 [1], 95.7% with Human gammaherpesvirus 4 [6], 45.5% in the test with Human gammaherpesvirus 4 [7] and 8.7% in the test on Human gammaherpesvirus 4 [8]. Also, the Survival in the test on Raji [2] was greater than 80%; with Raji [3], greater than 80%; with Raji [4], greater than 80%; in the test on Raji [5], 60%.
With `COc1cc(/C=C/Cc2ccc(OC)c(OCC=C(C)C)c2O)ccc1O`, the EBV-EA activation with Human gammaherpesvirus 4 [1] is 64.2%; in the test on Human gammaherpesvirus 4 [6], 87.1%; with Human gammaherpesvirus 4 [7] it was 28.3%; with Human gammaherpesvirus 4 [8], 0%. The Survival in the test on Raji [2] is greater than 80%; with Raji [3], greater than 80%; in the test with Raji [4], greater than 80%; in the test on Raji [5] it was 70%.
As for `COc1cc(/C=C/Cc2ccc(OC)c(OCC=C(C)C)c2OCC=C(C)C)ccc1OCC=C(C)C`, the EBV-EA activation in the test on Human gammaherpesvirus 4 [1] was found to be 61.5%; in the test with Human gammaherpesvirus 4 [6] it was 83.3%; in the test with Human gammaherpesvirus 4 [7], 23.6%; with Human gammaherpesvirus 4 [8], 0%. Besides, the Survival was greater than 80% in the test on Raji [2], greater than 80% in the test with Raji [3], greater than 80% in the test on Raji [4] and 70% in the test on Raji [5].
For the compound `COc1ccc(C/C=C/c2ccccc2)c(OCC=C(C)C)c1`, the EBV-EA activation with Human gammaherpesvirus 4 [1] was found to be 67.8%; in the test with Human gammaherpesvirus 4 [6], 91.7%; with Human gammaherpesvirus 4 [7] it was 29.9%; with Human gammaherpesvirus 4 [8], 0%. Also, the Survival was greater than 80% in the test on Raji [2], greater than 80% in the test with Raji [3], greater than 80% in the test with Raji [4] and 70% in the test with Raji [5].
On to `COc1cc(O)ccc1C/C=C/c1ccccc1`, for which the EBV-EA activation with Human gammaherpesvirus 4 [1] is reported as 73.2%; with Human gammaherpesvirus 4 [6] it was 100%; in the test on Human gammaherpesvirus 4 [7] it was 44.7%; in the test with Human gammaherpesvirus 4 [8], 18.1%. In addition, the Survival is on record as greater than 80% in the test on Raji [2], greater than 80% in the test on Raji [3], greater than 80% with Raji [4] and 60% with Raji [5].
As for `COc1ccc(C/C=C/c2ccccc2)c(OCC=C(C)C)c1O`, the EBV-EA activation in the test with Human gammaherpesvirus 4 [1] is recorded as 64.5%; in the test on Human gammaherpesvirus 4 [6] it was 90.6%; in the test on Human gammaherpesvirus 4 [7], 27.6%; in the test with Human gammaherpesvirus 4 [8] it was 0%. Besides, the Survival in the test with Raji [2] is on record as greater than 80%; in the test on Raji [3] it was greater than 80%; in the test with Raji [4] it was greater than 80%; in the test on Raji [5], 70%.
`COc1cc(/C=C/Cc2ccc(O)c(O)c2OC)ccc1OC(C)=O`: the EBV-EA activation with Human gammaherpesvirus 4 [1] came to 74%; in the test on Human gammaherpesvirus 4 [6], 100%; in the test on Human gammaherpesvirus 4 [7], 36.1%; in the test on Human gammaherpesvirus 4 [8] it was 9.4%. Further, the Survival was greater than 80% in the test on Raji [2], greater than 80% in the test with Raji [3], greater than 80% in the test on Raji [4] and 60% with Raji [5].
In the case of `COc1c(C/C=C/c2ccccc2)ccc(O)c1C/C=C/c1ccccc1`, the EBV-EA activation turned out to be 68.2% in the test with Human gammaherpesvirus 4 [1], 100% in the test on Human gammaherpesvirus 4 [6], 41.5% in the test with Human gammaherpesvirus 4 [7] and 12.8% with Human gammaherpesvirus 4 [8]. In addition, the Survival in the test on Raji [2] is reported as greater than 80%; in the test with Raji [3], greater than 80%; in the test with Raji [4], greater than 80%; in the test on Raji [5], 60%.
With `COc1cc(OCC=C(C)C)ccc1C/C=C/c1ccccc1`, the EBV-EA activation in the test with Human gammaherpesvirus 4 [1] is 65.2%; in the test on Human gammaherpesvirus 4 [6], 87.6%; in the test with Human gammaherpesvirus 4 [7] it was 29.3%; with Human gammaherpesvirus 4 [8] it was 0%. The Survival in the test on Raji [2] was greater than 80%; in the test on Raji [3] it was greater than 80%; in the test on Raji [4] it was greater than 80%; with Raji [5], 70%.
Take `COc1cc(/C=C/C(=O)CC(=O)/C=C/c2ccc(O)c(OC)c2)ccc1O` [CURCUMIN]: the EBV-EA activation is 81.7% with Human gammaherpesvirus 4 [1], 100% in the test on Human gammaherpesvirus 4 [6], 22.8% in the test with Human gammaherpesvirus 4 [7] and 0% in the test on Human gammaherpesvirus 4 [8]. For the same compound, the Survival is greater than 80% with Raji [2], greater than 80% with Raji [3], greater than 80% with Raji [4] and 60% in the test with Raji [5].
On to `COc1c(C/C=C/c2ccccc2)cc(C/C=C/c2ccccc2)c(O)c1OC`, for which the EBV-EA activation in the test on Human gammaherpesvirus 4 [1] is on record as 75.6%; in the test on Human gammaherpesvirus 4 [6], 100%; in the test on Human gammaherpesvirus 4 [7], 46.4%; in the test on Human gammaherpesvirus 4 [8] it was 15.9%. Moreover, the Survival was greater than 80% with Raji [2], greater than 80% with Raji [3], greater than 80% in the test with Raji [4] and 60% with Raji [5].
On to `COc1ccc(C/C=C/c2ccccc2)c(O)c1`, for which the EBV-EA activation with Human gammaherpesvirus 4 [1] amounted to 73.7%; in the test on Human gammaherpesvirus 4 [6], 100%; in the test with Human gammaherpesvirus 4 [7] it was 45.1%; with Human gammaherpesvirus 4 [8] it was 20.7%. For the same compound, the Survival with Raji [2] is recorded as greater than 80%; in the test on Raji [3], greater than 80%; in the test on Raji [4], greater than 80%; with Raji [5], 60%.
On to `COc1cccc(OCC=C(C)C)c1C/C=C/c1ccccc1`, for which the EBV-EA activation in the test with Human gammaherpesvirus 4 [1] was 68.9%; with Human gammaherpesvirus 4 [6] it was 92.7%; with Human gammaherpesvirus 4 [7] it was 30.8%; with Human gammaherpesvirus 4 [8], 0%. Moreover, the Survival was greater than 80% with Raji [2], greater than 80% in the test with Raji [3], greater than 80% with Raji [4] and 70% in the test on Raji [5].
With `COc1c(C/C=C/c2ccccc2)cc(C/C=C/c2ccccc2)c(OC)c1OC`, the EBV-EA activation was 75.2% in the test with Human gammaherpesvirus 4 [1], 100% in the test on Human gammaherpesvirus 4 [6], 39.8% with Human gammaherpesvirus 4 [7] and 12.6% with Human gammaherpesvirus 4 [8]. The Survival in the test on Raji [2] is given as greater than 80%; with Raji [3], greater than 80%; in the test on Raji [4] it was greater than 80%; in the test with Raji [5], 60%.
